Active and inactive are the calls of the source. The calls are words filed in the database; no cut-off is given here.
What was measured:
MCF7 [1] = test: Induction of cell cycle arrest in human MCF7 cells assessed as reduction in CyclinB1 expression incubated for 24 hrs by Western blot analysis; type: functional, cell-based; details: dose 10-100 nM
Procedure, shortened: (§1)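 MCF-7 cells treated 24 h with 0, 10, 50 or 100 nM compound and lysed in RIPA buffer. Equal protein loads separated by 8–12% SDS-PAGE, transferred to nitrocellulose and blocked with 5% milk. Probed overnight at 4 °C with primary antibodies to Cdc25c, Cdc2 and Cyclin B1, then HRP secondary, with ECL detection. Densitometry averaged from two independent experiments.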

MCF7 [2] = test: Induction of cell cycle arrest in human MCF7 cells assessed as accumulation in G1 phase at 5 nM incubated for 24 hrs by PI staining based flow cytometry analysis (reference value: 63.70 %); type: functional
MCF7 [3] = test: Induction of cell cycle arrest in human MCF7 cells assessed as accumulation in G1 phase at 10 nM incubated for 24 hrs by PI staining based flow cytometry analysis (reference value: 63.70 %); type: functional
HeLa = test: Antiproliferative activity against human HeLa cells assessed as reduction in cell growth incubated for 72 hrs by MTT assay; type: functional, cell-based
Procedure, shortened: (§2)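 Log-phase cells seeded at 5 × 10³/well and grown 24 h, then exposed to graded compound concentrations for 72 h. MTT (5 mg/mL) added for 4 h; formazan dissolved in DMSO and absorbance read at 490 nm. IC50 calculated from growth inhibition; means ± SD of triplicate experiments.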

MCF7 [4] = test: Antiproliferative activity against human MCF7 cells assessed as reduction in cell growth incubated for 72 hrs by MTT assay; type: functional, cell-based; details: MCF7, 72 h; procedure, shortened: as §2
MCF7 [5] = test: Disruption of microtubule organization in human MCF7 cells assessed as breakage and abnormal spindle formation incubated for 6 hrs by immunofluorescence based laser scanning confocal microscopic analysis; type: functional, cell-based; details: dose 10-100 nM
Procedure, shortened: (§3)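 MCF-7 cells (3 × 10⁴) grown 24 h in confocal dishes, then treated 6 h with compound. Fixed in prewarmed 4% paraformaldehyde, permeabilized with 0.5% Triton X-100, blocked with 10% goat serum. Stained with mouse anti-tubulin (4 °C overnight), Alexa Fluor 488 secondary, and DAPI. Imaged by laser scanning confocal microscopy.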

Sus scrofa = organism: Sus scrofa; test: (§4) Inhibition of pig brain tubulin polymerization by spectrophotometric method; type: tissue-based
Procedure, shortened: (§5)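 Pig brain tubulin, purified by three assembly/disassembly cycles and phosphocellulose chromatography, mixed with compound at various concentrations. Buffer: PEM (100 mM PIPES, 1 mM MgCl₂, 1 mM EGTA) with 1 mM GTP and 5% glycerol. Polymerization followed at 37 °C by light scattering at 340 nm; plateau absorbance used for calculation.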

[6] = as §4; type: tissue-based, Sus scrofa; procedure, shortened: as §5
MCF7 [7] = test: Induction of cell cycle arrest in human MCF7 cells assessed as reduction in Cdc2 expression incubated for 24 hrs by Western blot analysis; type: functional, cell-based; details: dose 10-100 nM; procedure, shortened: as §1
HUVEC [8] = test: Cytotoxicity against HUVEC cells assessed as reduction in cell growth incubated for 72 hrs by MTT assay; type: cell-based; details: Homo sapiens; procedure, shortened: as §2
HUVEC [9] = test: Antimigratory activity against human HUVEC assessed as cell migration rate at 0.1 uM incubated for 24 hrs by wound healing assay (reference value: 100 %); type: functional
MCF7 [10] = test: Reduction in VEGF-A expression in human MCF7 cells at 50 to 100 nM incubated for 24 hrs by Western blot analysis; type: functional, cell-based; details: dose 50-100 nM
Procedure, shortened: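 MCF-7 cells treated with compound at various concentrations for 24 h. VEGF-A protein assessed by western blot (RIPA lysis, SDS-PAGE, nitrocellulose transfer, ECL detection) with quantitative densitometry. Mean ± SD, three independent experiments.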

HCT-116 = test: Antiproliferative activity against human HCT-116 cells assessed as reduction in cell growth incubated for 72 hrs by MTT assay; type: functional, cell-based; details: HCT-116, 72 h; procedure, shortened: as §2
HUVEC [11] = test: Upregulation of TIMP-1 protein expression in HUVEC at 0.05 to 1 uM incubated for 24 hrs by Western blot analysis; type: functional; details: Homo sapiens, dose 0.05-1 µM
Procedure, shortened: (§6)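 HUVECs exposed to various compound concentrations for 24 h. MMP-9 and TIMP-1 measured by western blot: RIPA lysates, equal protein loads on 8–12% SDS-PAGE, nitrocellulose transfer, primary antibodies overnight at 4 °C, HRP secondary, ECL detection.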

MCF7 [12] = test: Induction of cell cycle arrest in human MCF7 cells assessed as accumulation in S phase at 10 nM incubated for 24 hrs by PI staining based flow cytometry analysis (reference value: 19.50 %); type: functional
MCF7 [13] = test: Disruption of microtubule organization in human MCF7 cells assessed as microtubules spindle shrinkage around the centre of the cell at 100 nM incubated for 6 hrs by immunofluorescence based laser scanning confocal microscopic analysis; type: functional; procedure, shortened: as §3
HUVEC [14] = test: Antimigratory activity against human HUVEC assessed as cell migration rate at 0.1 uM incubated for 12 hrs by wound healing assay (reference value: 68.5 %); type: functional
HUVEC [15] = test: Antimigratory activity against human HUVEC assessed as cell migration rate at 0.5 uM incubated for 12 hrs by wound healing assay (reference value: 68.5 %); type: functional
MCF7 [16] = test: Induction of cell cycle arrest in human MCF7 cells assessed as reduction in Cdc25c expression incubated for 24 hrs by Western blot analysis; type: functional, cell-based; details: dose 10-100 nM; procedure, shortened: as §1
WI-38 = test: Cytotoxicity against human WI-38 cells assessed as reduction in cell growth incubated for 72 hrs by MTT assay; type: cell-based; details: WI-38, 72 h; procedure, shortened: as §2
HUVEC [17] = test: Antimigratory activity against human HUVEC assessed as cell migration rate at 1 uM incubated for 24 hrs by wound healing assay (reference value: 100 %); type: functional
HUVEC [18] = test: Antiinvasive activity against human HUVEC incubated for 24 hrs by crystal violet staining based inverted fluorescence microscopic transwell assay; type: functional, cell-based; details: dose 0.05-1 µM
Procedure, shortened: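 Transwell inserts pre-coated with Matrigel (5 h, 37 °C). Cells in serum-free medium with 0, 0.05, 0.1, 0.5 or 1 μM compound were added to the upper well at 5 × 10⁵ cells/mL; the lower chamber held ECM with 10% FBS. After 24 h at 37 °C, invaded cells were methanol-fixed, stained with 0.1% crystal violet and counted in three random fields. Mean ± SD, three independent experiments.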

MCF7 [19] = test: Induction of cell cycle arrest in human MCF7 cells assessed as accumulation in S phase at 5 nM incubated for 24 hrs by PI staining based flow cytometry analysis (reference value: 19.50 %); type: functional
HepG2 = test: Antiproliferative activity against human HepG2 cells assessed as reduction in cell growth incubated for 72 hrs by MTT assay; type: functional, cell-based; details: HepG2, 72 h; procedure, shortened: as §2
HUVEC [20] = test: Antimigratory activity against human HUVEC assessed as cell migration rate at 1 uM incubated for 12 hrs by wound healing assay (reference value: 68.5 %); type: functional
A549 = test: Antiproliferative activity against human A549 cells assessed as reduction in cell growth incubated for 72 hrs by MTT assay; type: functional, cell-based; details: A549, 72 h; procedure, shortened: as §2
HUVEC [21] = test: Antivascular activity against HUVEC assessed as reduction in tube formation at 1 microM incubated for 6 hrs by matrigel based inverted fluorescence microscopic analysis; type: functional; details: Homo sapiens
Procedure, shortened: (§7)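 Matrigel polymerized 30 min at 37 °C. HUVECs in ECM medium with 20% FBS seeded at 5 × 10⁴/well with compound at 0, 0.1, 0.5 or 1 μM. After 6 h, tubule formation was photographed under an inverted microscope (×100).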

HUVEC [22] = test: Antivascular activity against HUVEC assessed as reduction in tube formation incubated for 6 hrs by matrigel based inverted fluorescence microscopic analysis; type: functional, cell-based; details: Homo sapiens, dose 0.1-1 µM; procedure, shortened: as §7
HUVEC [23] = test: Antivascular activity against HUVEC assessed as reduction in tube formation at 0.1 microM incubated for 6 hrs by matrigel based inverted fluorescence microscopic analysis; type: functional, cell-based; details: Homo sapiens; procedure, shortened: as §7
HUVEC [24] = test: Antivascular activity against HUVEC assessed as disruption of vascular structure incubated for 6 hrs by matrigel based inverted fluorescence microscopic analysis; type: functional, cell-based; details: Homo sapiens, dose 0.1-1 µM
Procedure, shortened: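 Capillary-like networks were formed by HUVECs on Matrigel over 6 h, then exposed to vehicle or compound (0.1, 0.5, 1 μM) in serum-free DMEM for 6 h and photographed. Remaining tubes were counted; disruption = [1 − (tubes treated/tubes vehicle)] × 100%.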

MCF7 [25] = test: Induction of cell cycle arrest in human MCF7 cells assessed as accumulation in G2/M phase at 5 nM incubated for 24 hrs by PI staining based flow cytometry analysis (reference value: 16.81 %); type: functional
HUVEC [26] = test: Downregulation of MMP-9 protein expression in HUVEC at 0.05 to 1 uM incubated for 24 hrs by Western blot analysis; type: functional; details: Homo sapiens, dose 0.05-1 µM; procedure, shortened: as §6
HUVEC [27] = test: Antimigratory activity against human HUVEC assessed as cell migration rate at 0.5 uM incubated for 24 hrs by wound healing assay (reference value: 100 %); type: functional
MCF7 [28] = test: Induction of apoptosis in human MCF7 cells; type: functional, cell-based
MCF7 [29] = test: Disruption of microtubule organization in human MCF7 cells assessed as microtubules shrinkage around the nucleus at 10 nM incubated for 6 hrs by immunofluorescence based laser scanning confocal microscopic analysis; type: functional, cell-based; procedure, shortened: as §3
MCF7 [30] = test: Induction of cell cycle arrest in human MCF7 cells assessed as accumulation in G2/M phase at 10 nM incubated for 24 hrs by PI staining based flow cytometry analysis (reference value: 16.81 %); type: functional

## COc1ccc2c(N(C)c3cc(OC)c(OC)c(OC)c3)n[nH]c2n1
MCF7 [1]
  Activity: Dose-dependent effect
MCF7 [2]
  Activity: 26.47%
MCF7 [3]
  Activity: 9.16%
HeLa
  IC50: 0.21 µM
MCF7 [4]
  IC50: 0.067 µM
MCF7 [5]
  Activity: Dose-dependent effect
Sus scrofa
  inhibition: Dose-dependent effect
[6]
  IC50: 14 µM
MCF7 [7]
  Activity: Dose-dependent effect
HUVEC [8]
  IC50: 23.5 µM
HUVEC [9]
  Activity: 26.4%
MCF7 [10]
  inhibition: Active
HCT-116
  IC50: 0.26 µM
HUVEC [11]
  Activity: Active
MCF7 [12]
  Activity: 10.11%
MCF7 [13]
  Activity: Active
HUVEC [14]
  Activity: 12.4%
HUVEC [15]
  Activity: 11.3%
MCF7 [16]
  Activity: Dose-dependent effect
WI-38
  IC50: 23.4 µM
HUVEC [17]
  Activity: 22.4%
HUVEC [18]
  Activity: Dose-dependent effect
MCF7 [19]
  Activity: 10.02%
HepG2
  IC50: 4.79 µM
HUVEC [20]
  Activity: 10.9%
A549
  IC50: 6 µM
HUVEC [21]
  inhibition at 1 µM: 100%
HUVEC [22]
  Activity: Dose-dependent effect
HUVEC [23]
  Activity: Active
HUVEC [24]
  Activity: Dose-dependent effect
MCF7 [25]
  Activity: 63.5%
HUVEC [26]
  inhibition: Active
HUVEC [27]
  Activity: 26.6%
MCF7 [28]
  Activity: inactive
MCF7 [29]
  Activity: Active
MCF7 [30]
  Activity: 80.73%

— ChEMBL document CHEMBL4680339, “Synthesis and bioevaluation of N-(3,4,5-trimethoxyphenyl)-1H-pyrazolo[3,4-b]pyridin-3-amines as tubulin polymerization inhibitors with anti-angiogenic effects” (Bioorg Med Chem, 2021)
